As usually defined, the AUC is the area under the concentration-time curve, a measure of exposure. Low readings indicate less exposure, high ones more exposure. In general, Cmax refers to the peak of the concentration-time curve. Broadly, the half-life is the time needed for the level to fall by half in the phase considered.

“And” between values parts separate entries of the source, which are not always exact repeats. Equal entries are not always repeated. Where only a bound is given, the exact number is not on record here.

We go through two molecules from PMC9200148 (The Journal of Infectious Diseases, 2020).

One data set concerns RSV. Conditions: cited from earlier work.
Data set [1] deals with RSV-A Memphis 37b. Briefly: RSV challenge study: viral load in nasal wash by RT-qPCR. Format: in vivo, human. As to conditions: for AUC VL from baseline through day 12 / Reduction in AUC VL vs placebo: 5 mg BID nebulized; for AUC VL from baseline through day 12 / Peak VL / Time to nondetectability (or <1 log) of RSV RNA / VL at 2.5 d (peak at placebo) after first dose / VL slope: baseline to 24 h after first dose / VL slope: baseline to 48 h after first dose: LS mean (SD). In short, it runs like this:
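Nasal washes collected twice daily were assayed for RSV RNA by RT-qPCR (Simplexa) and expressed as log10 PFUe/mL. ITT-I was defined as PCR-positive just before dosing, or positive on at least two later occasions. Nebulized 5 mg or placebo was given every 12 h for 5 days, starting about 12 h after detection or on day 6. Viral load AUC, peak and time to nondetectability were analysed by a mixed-effects model and t test.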
For orientation: In qPCR the cycle at which signal appears reflects the starting amount.

For data set [2], the system named is RSV-A Memphis 37b. Briefly: RSV challenge study: symptom score and mucous weight. Format: in vivo, human. Conditions: for AUC of mucous weight from baseline through day 12 / AUC of symptom score from baseline through day 12: LS mean (SD). The method, boiled down: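 Volunteers with low serum neutralizing titres were challenged with RSV-A Memphis 37b. Dosing with 5 mg or placebo by nebulizer every 12 h for 5 days began about 12 h after RT-qPCR detection or on the morning of day 6, whichever came first. Symptoms were self-recorded in diaries three times daily, and mucus was weighed daily from used facial tissues. AUCs were computed and group means compared by t test in the ITT-I population.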

Data set [3] is described as follows: RSV challenge study: safety. Format: in vivo, human. In short, it runs like this:
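This was a randomized, single-blind, placebo-controlled study in healthy adults inoculated intranasally on day 0 and held in quarantine for 15 days. They received 5 mg or placebo by nebulizer and facemask every 12 h for 5 days. The ITT population comprised those inoculated who received at least one dose. Adverse events (counted as subjects reporting them), laboratory values, vital signs, ECG and spirometry were recorded through day 28 (±3 days).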

Data set [4] can be described thus: Plasma pharmacokinetics after repeated nebulized dosing. The class given is in vivo, human. The method, boiled down:
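Healthy adults aged 18–55 received 5 mg nebulized by facemask every 12 h for 5 days (10 doses), with the first dose either in the morning (schedule A) or the evening (schedule B). Serial plasma samples were assayed by LC–MS/MS after liquid–liquid extraction, using a D4-labelled internal standard (LLOQ 0.1 ng/mL; range 0.1–100 ng/mL). Tmax was timed from the end of inhalation, and values are geometric means of both schedules.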

For `CS(=O)(=O)CCCn1c(Cn2c(=O)n(CC(F)(F)F)c3ccncc32)cc2cc(Cl)ccc21` [JNJ-53718678], the “AUC reduction of viral load in RSV challenge study” value in the data set on RSV was 41%–53%.

Take `Cc1cnc(N2CC3(CCOCC3)C2)c(C(=O)Nc2ccc(C(=O)N3CCc4cc(C(=O)Nc5c(C)cccc5F)sc4-c4ccccc43)cc2)c1` [PC786, N-(2-fluoro-6-methylphenyl)-6-(4-(5-methyl-2-(7-oxa-2-azaspiro [3.5]nonan-2-yl)nicotinamido)benzoyl)-5,6-dihydro-4H-benzo[b]thieno[2,3-d]azepine-2-carboxamide]: the “AUC VL from baseline through day 12” value in the data set on RSV-A Memphis 37b [1] (ITT-I (n = 22)) is 274.1 log10 PFUe/mL × h and 274.1 (234.42) log10 PFUe/mL × h. Moreover, in the data set with RSV-A Memphis 37b [1] (ITT-I), the “Reduction in AUC VL vs placebo” value is recorded as 32.57%, the “Peak VL” value is recorded as 3.4 (1.76) log10 PFUe/mL, the “Time to nondetectability (or <1 log) of RSV RNA” value is given as 4.6 (3.75) d and the “VL at 2.5 d (peak at placebo) after first dose” value is 2.0 (1.82) log10 PFUe/mL. In the data set with RSV-A Memphis 37b [1] (ITT-I), the “VL slope: baseline to 24 h after first dose” value is reported as 0.8 (1.89) log10 PFUe/mL/24 h and the “VL slope: baseline to 48 h after first dose” value is 0.6 (1.52) log10 PFUe/mL/48 h. Moreover, the “AUC VL from baseline through day 12” value in the data set with RSV-A Memphis 37b [1] (ITT-IS (n = 19, post hoc)) was 325.8 (199.19) log10 PFUe/mL × h. For the same molecule, in the data set with RSV-A Memphis 37b [1] (ITT-IS), the “Reduction in AUC VL vs placebo” value was 34% and 34.25%; the “Peak VL” value is given as 3.7 (1.30) log10 PFUe/mL; the “Time to nondetectability (or <1 log) of RSV RNA” value was 4.9 (4.13) d; the “VL at 2.5 d (peak at placebo) after first dose” value is 2.3 (1.66) log10 PFUe/mL. Besides, in the data set on RSV-A Memphis 37b [1] (ITT-IS), the “VL slope: baseline to 24 h after first dose” value is given as 0.7 (1.50) log10 PFUe/mL/24 h and the “VL slope: baseline to 48 h after first dose” value is 0.6 (1.45) log10 PFUe/mL/48 h. Moreover, in the data set with RSV-A Memphis 37b [2] (ITT-I), the “AUC of mucous weight from baseline through day 12” value is given as 11.8 (22.99) g × No. of days and the “AUC of symptom score from baseline through day 12” value was 192.3 (244.97) score × h. The “Mean AUC of mucous weight lower than placebo” value in the data set on RSV-A Memphis 37b [2] (ITT-I, P = .1095) is reported as 38%. Besides, in the data set with RSV-A Memphis 37b [2] (ITT-I, not statistically significant), the “AUC of total symptom score lower than placebo” value is listed as 29%. In the data set on RSV-A Memphis 37b [2] (ITT-IS), the “AUC of mucous weight from baseline through day 12” value is given as 12.7 (24.69) g × No. of days and the “AUC of symptom score from baseline through day 12” value is given as 221.2 (252.05) score × h. Moreover, in the data set on RSV-A Memphis 37b [2] (ITT-IS, P = .0126), the “Reduction of mean AUC of mucous weight vs placebo” value is 46%. For the same molecule, in data set [3] (ITT (n = 28), 5 mg BID), the “Conjunctivitis attributed to study drug, subjects” value was 0 No. (%); the “FEV1 decreased attributed to study drug, subjects” value is given as 0 No. (%); the “Headache attributed to study drug, events” value was 1 No. of Events; the “Headache attributed to study drug, subjects” value is on record as 1 (3.6) No. (%). Further, in data set [3] (ITT (n = 28), 5 mg BID), the “No. of subjects with AEs attributed to study drug” value was 1 (3.6) No. (%) and the “Photophobia attributed to study drug, subjects” value is on record as 0 No. (%). The “No. of subjects with AEs (TEAEs)” value in data set [3] (ITT (n = 28), 5 mg BID, first dose to day 28) is 12 No. (%) and 12 (42.9) No. (%). In addition, the “Serious adverse events, deaths, other significant AEs” value in data set [3] (nebulized 5 mg BID for 5 days) is on record as “no serious adverse events”. In addition, the Tolerability result in data set [3] (nebulized 5 mg BID for 5 days, healthy subjects inoculated with RSV) is given as “well tolerated”. Moreover, the “Time at which steady state was reached” value in data set [4] (5 mg BID) is at most 4 days. Besides, the AUC in data set [4] (human, inhaled, 5 mg) is 11.7 ng·h/mL. Also, in data set [4] (human, inhaled, 5 mg, Mean plasma Cmax, 5 mg BID nebulized), the highest level (Cmax) was 1.5 ng/mL. For the same molecule, in data set [4] (human, inhaled, 5 mg, t½, apparent terminal half-life, geometric mean (CV%)), the half-life is 12.1 h. Besides, the Tmax in data set [4] (repeated 5 mg BID, median (range), after end of inhalation) is 0.542 (0.383–2.08) h.
